The results in this text go back to ChEMBL document CHEMBL2401624, “Synthesis and biological evaluation of novel substituted pyrrolo[1,2-a]quinoxaline derivatives as inhibitors of the human protein kinase CK2” (Eur J Med Chem, 2013).

The test system of data set [1] is Jurkat. The data set can be described thus: Selectivity index, ratio of CC50 for human PHA-activated PBMC to CC50 for human Jurkat cells.
Data set [2] has as its system Jurkat. Description: Antiproliferative activity against human Jurkat cells after 1 to 3 days by MTS assay. The class given is functional. The method, boiled down: (§1)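 Leukemic lines grown in RPMI 1640 with 10% FCS, penicillin/streptomycin and L-glutamine at 37°C, 5% CO2. Cells washed twice in PBS, plated in quadruplicate with compound at 0, 1, 5, 10, 20 and 50 µM for 1, 2 and 3 days. MTS added for 3 h at 37°C, absorbance read at 490 nm. CC50 after 3 days by linear regression, mean ± SD of 3 independent experiments.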
A general note: Tetrazolium dyes change colour on reduction, which living cells bring about.

For data set [3], the system named is MV4-11. The data set can be described thus: Antiproliferative activity against human MV4-11 cells after 1 to 3 days by MTS assay. Type of data set: functional. Put shortly: as §1
Data set [4] can be described thus: Cytotoxicity against human PHA-activated PBMC after 1 to 3 days by MTS assay. The class given is cell-based. Put shortly:
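PBMNC from blood of healthy volunteers, isolated by Ficoll gradient centrifugation and stimulated with PHA (5 µg/mL). Cells washed in PBS, plated in quadruplicate with compound at 0, 1, 5, 10, 20 and 50 µM for 1 to 3 days. MTS read at 490 nm after 3 h at 37°C. CC50 at day 3 by linear regression, mean ± SD of 3 independent experiments.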

The target of data set [5] is Casein kinase II (Homo sapiens, UniProt P19784+P67870+P68400). Description: Inhibition of human recombinant CK2 expressed in Escherichia coli BL21(DE3) using RRRDDDSDDD as substrate after 15 mins by capillary electrophoretic analysis.
Casein kinase II, sequence (P67870 whole entry): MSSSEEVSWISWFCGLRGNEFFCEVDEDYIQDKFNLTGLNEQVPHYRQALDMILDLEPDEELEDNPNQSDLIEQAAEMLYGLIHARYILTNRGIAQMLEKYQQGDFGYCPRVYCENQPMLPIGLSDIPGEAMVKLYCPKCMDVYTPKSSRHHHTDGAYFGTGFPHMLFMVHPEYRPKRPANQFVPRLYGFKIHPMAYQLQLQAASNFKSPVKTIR
Casein kinase II, sequence (P68400 whole entry): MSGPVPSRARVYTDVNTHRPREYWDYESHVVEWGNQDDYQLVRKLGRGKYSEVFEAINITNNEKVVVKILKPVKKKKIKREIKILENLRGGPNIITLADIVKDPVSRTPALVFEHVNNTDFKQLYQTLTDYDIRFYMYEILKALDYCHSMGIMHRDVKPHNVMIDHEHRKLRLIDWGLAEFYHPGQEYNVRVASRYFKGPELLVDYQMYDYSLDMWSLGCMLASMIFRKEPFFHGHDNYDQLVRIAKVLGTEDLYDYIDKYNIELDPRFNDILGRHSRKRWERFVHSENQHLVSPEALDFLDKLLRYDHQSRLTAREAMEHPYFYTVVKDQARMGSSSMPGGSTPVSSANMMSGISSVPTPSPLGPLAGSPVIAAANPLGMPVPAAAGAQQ
Casein kinase II, sequence (P19784 whole entry): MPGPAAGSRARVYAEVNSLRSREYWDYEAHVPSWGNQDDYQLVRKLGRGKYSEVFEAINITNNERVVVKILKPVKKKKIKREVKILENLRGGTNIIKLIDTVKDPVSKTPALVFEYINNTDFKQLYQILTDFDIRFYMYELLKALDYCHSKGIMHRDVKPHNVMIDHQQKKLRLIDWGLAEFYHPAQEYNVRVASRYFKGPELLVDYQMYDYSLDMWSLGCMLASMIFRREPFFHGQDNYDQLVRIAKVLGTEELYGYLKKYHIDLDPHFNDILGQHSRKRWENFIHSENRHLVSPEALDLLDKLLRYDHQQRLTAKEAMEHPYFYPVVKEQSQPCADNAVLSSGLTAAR
Data set [6] has as its system K562. Description: Antiproliferative activity against human K562 cells after 1 to 3 days by MTS assay. The class given is functional. The method, boiled down: as §1
In data set [7] the test system is U-937. The data set can be described thus: Antiproliferative activity against human U937 cells after 1 to 3 days by MTS assay. Type of data set: functional. Put shortly:
as §1

In data set [8] the test system is MV4-11. The data set can be described thus: Selectivity index, ratio of CC50 for human PHA-activated PBMC to CC50 for human MV4-11 cells.

Usually CC50 stands for the concentration giving 50% cytotoxicity. A high value points to better tolerance by the cells. In general, IC50 refers to the point on the concentration scale where inhibition reaches its midpoint. `O=C(O)c1nc2cc(Nc3cccc(Cl)c3)ccc2n2cccc12`: in data set [1], the “Selectivity Index” value turned out to be 1.6. Also, the CC50 in data set [2] was 31.4 µM; in data set [3], 47 µM; in data set [4], over 50 µM; in data set [6] it was over 50 µM; in data set [7] it was 39.2 µM. For the same molecule, the IC50 in data set [5] amounted to 0.982 µM.

As for `C#Cc1cccc(Nc2ccc3c(c2)nc(C(=O)O)c2cccn23)c1`, the IC50 in data set [5] was found to be 0.85 µM.

For `O=C(O)c1ccc2c(c1)nc(Nc1cccc(Cl)c1)c1cc(-c3cccnc3)cn12`, in data set [5], the IC50 is 1.57 µM.

In the case of `C#Cc1cccc(Nc2nc3cc(C(=O)O)ccc3n3cc(-c4cccnc4)cc23)c1`, the IC50 in data set [5] came to 0.89 µM.

`Nc1cccc(C#Cc2ccc3c(c2)nc(C(=O)O)c2cccn23)c1`: the IC50 in data set [5] worked out at 8.25 µM.

On to `O=C(O)c1cc2c(Nc3cccc(Cl)c3)nc3ccccc3n2c1`, for which the CC50 in data set [2], in data set [3], in data set [4], in data set [6] and in data set [7] was over 50 µM throughout. For the same molecule, the IC50 in data set [5] worked out at 4.28 µM.

For `C#Cc1cccc(Nc2nc3ccccc3n3cc(C(=O)O)cc23)c1`, the CC50 in data set [2] was 41 µM; in data set [3], over 50 µM; in data set [4], over 50 µM; in data set [6], over 50 µM; in data set [7], over 50 µM. In addition, in data set [5], the IC50 was 1.89 µM.

For `O=C(O)c1ccn2c1c(Nc1cccc(Cl)c1)nc1ccccc12`, the CC50 in data set [2] was over 50 µM; in data set [3] it was over 50 µM; in data set [4], over 50 µM; in data set [6] it was 42 µM; in data set [7] it was 47.7 µM. Moreover, in data set [5], the half-inhibitory concentration (IC50) was found to be 0.049 µM.

In the case of `C#Cc1cccc(Nc2nc3ccccc3n3ccc(C(=O)O)c23)c1`, the CC50 in data set [2], in data set [3], in data set [4], in data set [6] and in data set [7] was over 50 µM throughout. The IC50 in data set [5] was 0.134 µM.

Take `O=C(O)c1ccc2c(c1)nc(Nc1cccc(Cl)c1)c1cccn12`: in data set [8], the “Selectivity Index” value is reported as over 2.5. The CC50 was over 50 µM in data set [2]; 20 µM in data set [3]; over 50 µM in data set [4]; over 50 µM in data set [6]; over 50 µM in data set [7]. Besides, in data set [5], the IC50 was 0.118 µM.

Take `C#Cc1cccc(Nc2nc3cc(C(=O)O)ccc3n3cccc23)c1`: the “Selectivity Index” value in data set [8] is on record as over 2.5. The CC50 in data set [2] was over 50 µM; in data set [3], 20 µM; in data set [4], over 50 µM; in data set [6], over 50 µM; in data set [7], over 50 µM. For the same molecule, the IC50 in data set [5] is 0.078 µM.

On to `O=C(O)c1ccc2nc(Nc3cccc(Cl)c3)c3cccn3c2c1`, for which the CC50 in data set [2], in data set [3], in data set [4], in data set [6] and in data set [7] was over 50 µM throughout. In addition, in data set [5], the IC50 worked out at 0.834 µM.

Turning to `C#Cc1cccc(Nc2nc3ccc(C(=O)O)cc3n3cccc23)c1`, the CC50 in data set [2], in data set [3], in data set [4], in data set [6] and in data set [7] was over 50 µM each time. Also, in data set [5], the IC50 was found to be 0.834 µM.

In the case of `O=c1oc2c(O)c(O)cc3c(=O)oc4c(O)c(O)cc1c4c23` [ELLAGIC ACID], the IC50 in data set [5] was 0.04 µM.

For the molecule `O=C(O)c1ccc2c(c1)nc(Nc1cccc(Cl)c1)c1ccncc12` [SILMITASERTIB], the CC50 in data set [2] came out at 4.5 µM; in data set [3] it was 3 µM; in data set [4] it was 50 µM; in data set [6], 7 µM; in data set [7], 4.2 µM.
